Results reported in publication PMC5035373 (Diabetes Technology & Therapeutics, 2016).

Legend:
[1] = tested on: patients with type 2 diabetes; test: Safety and tolerability: adverse events, pain per visual analog scale; type: in vivo, human
Method in brief: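 All enrolled patients were analysed for safety. Injection-site reactions, AEs and SAEs were recorded on study days and later visits, with their relation to the intervention. Insertion pain was rated on a visual analog scale and preference was surveyed. Intradermal vs SC tolerability was compared within subjects by Wilcoxon paired test.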

[2] = Insulin pharmacokinetics after ID; type: in vivo, human; details: for Insulin AUC 0–1 / Insulin AUC 0–1.5 / Insulin AUC 4–6: SD; for Cmax, median / Insulin AUC (360 min), median / Tmax, median: 0.2 U/kg
Method in brief: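 Open-label randomized crossover in type 2 diabetics (30–70 y, BMI <35, HbA1c 6.5%–10%, drug-naive or metformin only). Insulin aspart 0.2 U/kg into right lower abdomen, intradermal via MicronJet or SC via pen, 4–14 days apart, fasting or pre-standard meal. Blood at −5 min, baseline, every 10 min to 2 h, then every 30 min to 6 h. Insulin measured by immunoassay; AUC, partial AUCs, AUCID/AUCSC derived.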

[3] = ID via MicronJet needle, all patients, n = 14
[4] = ID via MicronJet needle, before standard meal test, n = 3
[5] = SC conventional needle, all patients, n = 14
[6] = SC conventional needle, before standard meal test, n = 3
[7] = SC conventional needle, fasting, n = 11

## Insulin aspart
[1]; 17 patients in safety analysis, 5 AEs in total
  Subjects experiencing AEs: 3 of 17
[1]; all 17 patients, ID and SC injections
  Local AEs (injection site reactions): No local AEs (injection site reactions) were reported
[2]; ID MicronJet, 0–1 h, fasting population n = 11, mean ± SD
  Insulin AUC 0–1: 3695.2 ± 1593.3 μU/mL/min
[2]; ID MicronJet, 0–1.5 h, fasting population n = 11, mean ± SD
  Insulin AUC 0–1.5: 4912.0 ± 2154.6 μU/mL/min
[2]; ID MicronJet, 0–1.5 h postinjection, overall population n = 14, mean ± SD
  Insulin AUC 0–1.5: 5156.3 ± 1988.7 μU/mL/min
[2]; ID MicronJet, 4–6 h, fasting population n = 11, mean ± SD
  Insulin AUC 4–6: 2027.3 ± 946.5 μU/mL/min
[2]; ID MicronJet, 4–6 h postinjection, overall population n = 14, mean ± SD
  Insulin AUC 4–6: 2054.4 ± 857.7 μU/mL/min
[2]; [3]
  Cmax, median: 80 μU/mL
  Insulin AUC (360 min), median: 9913.75 μU/mL/min
  Tmax, median: 0.583 h
[2]; [4]
  Cmax, median: 95 μU/mL
  Insulin AUC (360 min), median: 12690 μU/mL/min
  Tmax, median: 0.833 h
[2]; ID via MicronJet needle, fasting, n = 11
  Cmax, median: 79 μU/mL
[2]; [5]
  Cmax, median: 55 μU/mL
  Insulin AUC (360 min), median: 10936.25 μU/mL/min
  Tmax, median: 1.46 h
[2]; [6]
  Cmax, median: 68 μU/mL
  Insulin AUC (360 min), median: 13960 μU/mL/min
  Tmax, median: 1.17 h
[2]; [7]
  Cmax, median: 54.5 μU/mL
  Insulin AUC (360 min), median: 10,407.5 μU/mL/min
[2]; SC via NovoPen conventional needle, fasting, n = 11, type 2 diabetes
  Tmax, median: 1.5 h
[2]; SC, 0–1 h, fasting population n = 11, mean ± SD
  Insulin AUC 0–1: 2346.1 ± 609.7 μU/mL/min
[2]; SC, 0–1 h postinjection, overall population n = 14, mean ± SD, post hoc
  Insulin AUC 0–1: 2534.1 ± 737.1 μU/mL/min
[2]; SC, 0–1.5 h, fasting population n = 11, mean ± SD
  Insulin AUC 0–1.5: 3647.7 ± 904.0 μU/mL/min
[2]; SC, 0–1.5 h postinjection, overall population n = 14, mean ± SD
  Insulin AUC 0–1.5: 4035.4 ± 1255.9 μU/mL/min
[2]; SC, 4–6 h, fasting population n = 11, mean ± SD
  Insulin AUC 4–6: 2903.3 ± 1571.9 μU/mL/min
[2]; SC, 4–6 h postinjection, overall population n = 14, mean ± SD
  Insulin AUC 4–6: 2929.0 ± 1412.1 μU/mL/min
